A selection: hits, their analogues and other compounds. The true share with any hit is near 2.9%.
proKLK7 act = activates the human kallikrein-7 zymogen; P49862; purified proKLK7, EDANS-DABCYL substrate fluorescence; 100% is mature enzyme control, 0% vehicle; activation, % at 7 µM; 0.9% of 370,000 active; AID 652039;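 active = activation above the mean of all tested compounds plus 3 SD, computed per campaign excluding outliers beyond control limits, cut at about 13% in these data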
Target sequence (P49862 whole entry, looked up): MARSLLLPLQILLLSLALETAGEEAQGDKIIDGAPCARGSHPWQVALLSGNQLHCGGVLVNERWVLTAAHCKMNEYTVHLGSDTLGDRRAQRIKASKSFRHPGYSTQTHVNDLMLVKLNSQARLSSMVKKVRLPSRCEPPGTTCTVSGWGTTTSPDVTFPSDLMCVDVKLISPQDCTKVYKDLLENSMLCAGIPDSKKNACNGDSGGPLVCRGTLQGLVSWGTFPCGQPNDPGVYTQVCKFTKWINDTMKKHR
DDE Tn6 FP inh = inhibitors of Tn6 peptide binding to human fibrin DD(E); P02675; Fibrin DD(E) TRITC-Tn6 fluorescence polarization displacement; inhibition, % at 8.3 µM; 0.21% of 370,000 active; AID 720509;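 active = inhibition above a per-campaign cutoff: mean of compounds within control limits plus 3 SD, cut at about 15% in these data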
CRFBP-R2 agonist = CRF-BP/CRF-R2 complex agonism. 0.46% of 350,000 active. HEK293 CRF-R2/CRF-BP, calcium dye fluorescence (FLIPR); percent of saturating CRF peptide response. activation, % at 13.2 µM;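 active = activation of at least 50%, plus an integration ratio under a set limit after plate pattern correction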
CRFBP-R2 block = antagonists of CRF-binding protein/CRF-R2 receptor complex. HEK293 CRF-R2/CRF-BP, CRF-induced calcium fluorescence. inhibition, % at 11.8 µM. AID 588475. 0.59% of 350,000 active;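 active = inhibition of the ligand-induced calcium signal above about 50% at the single tested concentration, limit read from the data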
CendR NRP1 mod = alters CendR peptide binding to human NRP-1 | O14786 | FAM-RPARPAR peptide binding to NRP-1, fluorescence polarization | inhibition, % at 25 µM | 0.85% of 360,000 active;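 active = inhibition or corrected inhibition above about 18%, plus a signal ratio from 0.5 to 1.5, limit read from the data, passing the limit was not always enough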
Tn7 DDE FP = DD(E)-Tn7 binding inhibition, primary FP screen. 0.13% of 370,000 active. inhibition, % at 8.3 µM. P02675. FP displacement of FITC-Tn7 peptide from fibrin DD(E); 0% = median of compound wells per plate;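 active = inhibition above the mean of compounds falling within the control limits plus 3 SD of them, cut at about 14% in these data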
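assay system = human clot-derived fibrin DD(E) complex | quantity = Fibrin-DD(E) at 2 µM final | timing = 10 min preincubation, 3 h with tracer, room temperature | signal = fluorescence polarization | measure = percent inhibition | benchmarks = high control wells with 10 µM unlabelled Aha-Tn7 peptide (full inhibition) | replicates = singlicate testing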
proKLK7 act conf = proKLK7 activation, confirmation; shares compounds with proKLK7 act; purified proKLK7, EDANS-DABCYL substrate fluorescence; scaled: vehicle 0, mature enzyme 100; activation, % at 7 µM; 68% of 3,200 active;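 active = activation, as change over the incubation, above the mean of all tested compounds plus 3 SD, cut at about 13% in these data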
EDANS-DABCYL int = optically interferes with EDANS-DABCYL signal, flagging KLK7 hits | EDANS-DABCYL substrate fluorescence interference, no enzyme, 4 h; solvent 0%, active enzyme control 100% | shares compounds with proKLK7 act | activation, % at 7 µM | 80% of 3,200 active;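 active = activation above the all-compound mean plus 3 SD, ignoring values outside control-based bounds, cut at about 4.8% in these data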;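 note: value is the 4 h activation minus the activation read at time zero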
Hits are given with their value; . = inactive; / = not tested or not shown.

SMILES | proKLK7 act | DDE Tn6 FP inh | CRFBP-R2 agonist | CRFBP-R2 block | CendR NRP1 mod | Tn7 DDE FP | proKLK7 act conf | EDANS-DABCYL int
Cc1cccc(OC(=O)Nc2ccc(C(=O)O)c(O)c2)c1 | . | . | . | . | . | . | / | /
CCC[C@H]1[C@@H](OC(=O)NCc2ccc(C(F)(F)F)cc2)CC[C@@]23CCCN2C(=O)CCC[C@@H]13 | / | . | / | / | / | . | / | /
CC(C(=O)O)N1c2cccc3cccc(c23)S1(=O)=O (stereo not drawn) | 21.6 | . | . | . | . | . | 26.5 | 28.0
COC(=O)C1N[C@@H]([C@@H](NC(=O)COc2ccccc2)C(=O)Nc2ccc(OC)cc2)SC1(C)C (stereo partly drawn) | . | . | . | . | . | . | / | /
CCc1cc(=O)oc2c3c(cc(OCC(=O)NC4CC4)c12)OC(C)(C)CC3 | 13.2 | . | . | . | . | . | . | .
Cc1ccc(S(=O)(=O)N2CCN(C(=O)c3cccn3C)CC2)cc1 | . | . | / | / | / | . | / | /
C[C@H]1[C@@H](OC(=O)Nc2cccc(C(F)(F)F)c2)CC[C@@]23CCCN2C(=O)CCC[C@@H]13 | / | . | / | / | / | . | / | /
COC(=O)CSc1nnc(-c2ccc(NS(=O)(=O)c3c(C(C)C)cc(C(C)C)cc3C(C)C)cc2)o1 | . | . | / | / | / | . | / | /
Cc1ccc(C2OC34CCCCCC3C(C#N)(C(=N)O4)C2(C#N)C#N)cc1 (stereo not drawn) | 15.9 | . | . | . | . | . | 29.1 | 34.2
CC(=O)N(Cc1c(C)nn(-c2ccccc2)c1Cl)c1ccc(Cl)cc1 | . | . | . | . | . | . | / | /
Cc1cccn2c(=O)c3cc(C(N)=S)c(=N)n(CCCOC(C)C)c3nc12 | 46 | . | . | . | . | . | . | 5.7
O=c1c(-c2ccccc2Cl)coc2c(CN3CCCCC3)c(O)ccc12 | 59.8 | . | . | . | . | . | 73.9 | 74.1
Cc1cc(C)c(C#N)c(SCC(=O)CC(=O)OC(C)C)n1 | 45 | . | . | . | . | . | 72 | 69
COC(=O)c1cccc(Cn2ccc3ccc(-c4ccc5ccn(C(=O)c6cccc(OC)c6)c5c4)cc32)c1 | . | . | / | / | / | . | / | /
CC(C)(C)OC(=O)N1CCC[C@@H]1C(=O)N1CCC[C@H]1C(=O)NCc1ccccc1 | . | . | / | / | / | . | / | /
COc1ccc2c3c([nH]c2c1)[C@]1(NCC3)C(=O)N(C)c2ccc(Cl)cc21 | . | . | / | / | / | . | / | /
CCOC(=O)c1c(-c2ccccc2)oc2ccc(OC(C)C(=O)O)cc12 (stereo not drawn) | 36.2 | . | . | 51.5 | . | . | . | .
N=c1c(C(=O)NCC2CCCO2)cc2c(=O)n3ccccc3nc2n1Cc1ccccc1 (stereo not drawn) | 118 | . | . | . | . | . | 24 | 23
Nc1ccc(-c2nc3cc(N)ccc3n2CCO)cc1 | 67.6 | . | . | . | . | . | 66.1 | 69.2
Oc1ccc2ccccc2c1/C=N/Nc1ccccc1 | . | . | . | . | . | . | / | /
CSc1ccc(/C=C/C(=O)N2CCCN(C)CC2)cc1 | 17 | . | . | . | . | . | . | 5.9
CCCCNC(=O)C[C@H]1C[C@@]2(C(=O)OC)C(=C[C@H](C(C)(C)C)O[C@@H]2C)N(CCc2ccc(OC)c(OC)c2)C1=O | . | . | / | / | / | . | / | /
C[C@@H]1ON(C)[C@H]2C[C@H]3c4cc(-c5ccc(F)cc5)ccc4CCN3C[C@@H]12 | . | . | / | / | / | . | / | /
CC1CC(Nc2cccc(O)c2)=CC(=O)O1 (stereo not drawn) | 13 | . | . | . | . | . | . | .
CCOc1ccc(-n2c(SCC(=O)c3ccc4ccccc4c3)nnc2-c2ccco2)cc1 | . | . | / | / | / | . | / | /
SMILES | proKLK7 act | DDE Tn6 FP inh | CRFBP-R2 agonist | CRFBP-R2 block | CendR NRP1 mod | Tn7 DDE FP | proKLK7 act conf | EDANS-DABCYL int
O=C(NN=Cc1c(O)ccc2ccccc12)c1ccc2c(c1)OCO2 | . | . | . | . | . | . | / | /
CC(C)[C@@H]1NC(=O)[C@H]2C[C@@]3(c4ccccc4)c4ccccc4N[C@H]3N2C1=O | . | . | / | / | / | . | / | /
CCCn1c(=N)c(C(=O)NCC2CCCO2)cc2c(=O)n3cccc(C)c3nc21 (stereo not drawn) | 83 | . | . | . | . | . | . | .
CCn1c(=O)n(CC(=O)N2CCCC2)c(=O)c2ccccc21 | . | . | / | / | / | . | / | /
Cn1c(=O)c2cc(NC(=S)NC3CC3)ccc2n1Cc1ccc(F)cc1 | 14 | . | / | / | . | . | . | 14
COc1ccc(NC(=O)c2ccccc2Oc2ccccc2)c(OC)c1 | . | . | . | . | . | . | / | /
CCOC(=O)c1c[nH]n(-c2ccccc2)c1=O | . | . | . | . | . | . | / | /
Cn1c(=O)c(C(=O)c2ccccc2)c(O)c2ccccc21 | . | . | . | . | . | . | / | /
CCOc1ccc(-c2nc(CN(Cc3ccccc3)C[C@@H]3CCC(=O)N3)c(C)o2)cc1 | . | . | . | . | . | . | / | /
O=C(O)c1cccc(CN2C(=O)SC(Nc3cccc4ccccc34)C2=O)c1 (stereo not drawn) | 60.0 | . | . | . | . | . | 61.8 | 69.3
COc1ccc(CCNC(=O)c2sc(=S)n(C)c2N)cc1 | 15 | . | . | . | . | . | 15 | 13
Cc1cccn2c(=O)c3cc(C(=O)NCCCN4CCCC4=O)n(C)c3nc12 | 14.3 | . | . | . | . | . | . | 14.9
CC1C2CC(CC1(C)C)N(C(=O)Nc1ccc3nccnc3c1)C2 (stereo not drawn) | 18.1 | . | . | . | . | . | . | .
Cc1cc(=O)oc2c3c(cc(OCC(=O)NCCC(=O)O)c12)OC(C)(C)CC3 | 40.2 | . | . | . | . | . | 63.9 | 64.2
Cc1ccc(C2C=C(c3ccccc3OC(F)F)Nc3ncnn32)cc1 (stereo not drawn) | 18 | . | . | . | . | . | 76 | 80
CC[C@H](C)/C=C(C)/C=C/C1=CC2=CC(=O)[C@]3(C)OC(=O)[C@@H](C(C)=O)[C@@H]3C2=CO1 | 18.7 | . | . | . | . | . | . | 8.1
S=C(Nc1cccc(Cl)c1)OCCN1CCCC12CCC(c1ccccc1)CC2 (stereo not drawn) | / | . | / | / | / | . | / | /
O=C(C(=O)N1CCC(CNS(=O)(=O)c2ccccc2OC(F)(F)F)CC1)c1cccs1 | . | . | / | / | / | . | / | /
CC(CCN1CCC(C(O)(c2ccccc2)c2ccccc2)CC1)Oc1cccc(C(F)(F)F)c1 (stereo not drawn) | . | . | / | / | / | . | / | /
Cc1cc(=O)oc2c3c(cc(OCC(=O)NCC4CCC(C(=O)O)CC4)c12)OC(C)(C)CC3 (stereo not drawn) | 40.2 | . | . | . | . | . | 76.2 | 77.2
